Experimental data gathered from unrelated publications.
Read-out: cell growth or viability

| Structure (SMILES) | cell line | method | time | setting | quantity | result |
| --- | --- | --- | --- | --- | --- | --- |
| CC1(C)CCC(CN2CCN(c3ccc(C(=O)NS(=O)(=O)c4ccc(NCC5CCOCC5)c([N+](=O)[O-])c4)c(Oc4cnc5[nH]ccc5c4)c3)CC2)=C(c2ccc(Cl)cc2)C1 | Toledo | ATP luminescence | 48 h |  | IC50 | 71 nM |
| Cc1cccc(-c2[nH]c(CNc3ccccc3F)nc2-c2ccc3ncnn3c2)n1 | MM1.S | XTT |  |  | IC50 | ~1500 nM |
| COc1cc2c3c(n(CCCNC(C)C)c(=O)c2cc1OC)-c1nc2c(cc1C3=O)OCO2 | Kasumi 1 | MTS | 72 h |  | IC50 | 432 nM |
| CC1(CN)CCN(c2cnc3c(Sc4ccncc4Cl)n[nH]c3n2)CC1 | HGC-27 | CCK-8 | 96 h |  | IC50 | 4830 nM |
| Cc1noc2c1-c1ccccc1C(c1ccc(Cl)cc1)=N[C@H]2CC(N)=O | Kasumi 1 | ATP luminescence | 72 h |  | IC50 | 263 nM |
| Nc1cccc2c1C(=O)N(C1CCC(=O)NC1=O)C2=O (stereo not drawn) | MM1.S | XTT |  |  | IC50 | ~300 nM |
| C=CC(=O)NC1CCN(c2ncc3ncnc(Nc4ccc(Oc5ccc6c(c5)ncn6C)c(C)c4)c3n2)CC1 | GP2d |  |  |  | EC50 | 12300 nM |
| C=CC(=O)N1CCN(c2nc(=O)n(-c3c(C)ccnc3C(C)C)c3nc(-c4c(O)cccc4F)c(F)cc23)[C@@H](C)C1 | SW480 | ATP luminescence |  |  | IC50 | > 10000 nM |
| O=C(NO)c1ccc(CNc2nc3cccc(-c4ccc5c(c4)OCO5)n3n2)cc1 | A498 | SRB |  |  | GI50 | 510 nM |
| C=C(F)C(=O)N1CCN(c2nc(OC[C@@H]3CCCN3C)nc3c2CCN(c2cccc4cccc(Cl)c24)C3)C[C@@H]1CC#N | SW480 | ATP luminescence |  | 3D culture | IC50 | > 1000 nM |
| CC(C)c1ccccc1[C@@H]1CCCN1C1CC2(CCN(c3ccc(C(=O)NS(=O)(=O)c4ccc(NC[C@H]5CC[C@](C)(O)CC5)c([N+](=O)[O-])c4)c(Oc4cnc5[nH]ccc5c4)c3)CC2)C1 | Toledo | ATP luminescence | 48 h |  | IC50 | 4.6 nM |
| COc1cc2c3c(n(CCCNCCO)c(=O)c2cc1OC)-c1nc2c(cc1C3=O)OCO2 | Kasumi 1 | MTS | 72 h |  | IC50 | 530 nM |
